Data on one molecule can be found in ChEMBL document CHEMBL2163245 (J Med Chem, 2012).

pIC50: −log10 of the molar value. Activity calls are given as the source filed them. The calls are words filed in the database; no cut-off is given here.

A word on the pIC50: it is the IC50 on a negative log10 scale, so that one unit is a factor of ten. Broadly, the inhibition is the share of the control response that was lost under treatment.

For data set [1], the target named is Voltage-gated potassium channel, IKs; KCNQ1(Kv7.1)/KCNE1(MinK) (Homo sapiens, UniProt P15382+P51787). In words: Antagonist activity at KCNQ1/E1 expressed in CHO cells incubated for 3 mins by automated patch clamp assay.
Data set [2] has as its target Voltage-gated inwardly rectifying potassium channel KCNH2 (Homo sapiens, UniProt Q12809). In words: Inhibition of human ERG.
The target of a further data set is Cytochrome P450 2C9 (Homo sapiens, UniProt P11712).
The next data set has as its system Brain. In words: Fraction unbound in rat brain homogenate. Type of data set: ADME, tissue-based.
In data set [3] the target is T1, Potassium voltage-gated channel subfamily KQT member 1 (Homo sapiens, UniProt P51787).
T1 sequence (P51787 whole entry): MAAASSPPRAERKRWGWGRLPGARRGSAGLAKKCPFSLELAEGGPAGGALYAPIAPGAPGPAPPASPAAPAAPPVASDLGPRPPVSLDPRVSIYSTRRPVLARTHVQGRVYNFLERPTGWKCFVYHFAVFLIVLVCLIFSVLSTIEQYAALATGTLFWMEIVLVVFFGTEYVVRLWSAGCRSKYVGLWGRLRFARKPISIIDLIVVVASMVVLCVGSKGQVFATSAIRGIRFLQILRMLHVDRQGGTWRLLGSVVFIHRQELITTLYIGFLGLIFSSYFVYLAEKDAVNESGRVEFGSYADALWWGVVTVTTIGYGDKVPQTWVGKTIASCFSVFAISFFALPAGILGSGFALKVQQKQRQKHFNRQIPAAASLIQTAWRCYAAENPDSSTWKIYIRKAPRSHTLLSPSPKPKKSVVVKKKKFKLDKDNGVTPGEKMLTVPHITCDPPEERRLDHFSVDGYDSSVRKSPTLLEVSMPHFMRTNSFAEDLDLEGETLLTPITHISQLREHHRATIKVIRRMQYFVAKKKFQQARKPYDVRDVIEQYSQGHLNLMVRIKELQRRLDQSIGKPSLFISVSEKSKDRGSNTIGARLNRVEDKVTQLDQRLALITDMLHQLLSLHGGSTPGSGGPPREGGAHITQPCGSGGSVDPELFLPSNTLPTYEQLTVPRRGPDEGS
In words: Antagonist activity at KCNQ1 expressed in CHO cells incubated for 3 mins by automated patch clamp assay. A general note: The patch-clamp technique gives a direct electrical read-out from membranes.

In another data set the target is Cytochrome P450 2D6 (Homo sapiens, UniProt P10635).
In data set [4] the target is Voltage-gated potassium channel, KQT; KCNQ2(Kv7.2)/KCNQ3(Kv7.3) (Homo sapiens, UniProt O43525+O43526). In words: Antagonist activity at KCNQ2/Q3 expressed in CHO cells incubated for 3 mins by automated patch clamp assay.
The nature of data set [5]: Inhibition of N-type calcium channel at 10 uM.
Data set [6] concerns the target Potassium voltage-gated channel subfamily KQT member 2 (Homo sapiens, UniProt O43526). In words: Antagonist activity at KCNQ2 expressed in CHO cells incubated for 3 mins by automated patch clamp assay. It counts as functional, cell-based.
Data set [7] is described as follows: Inhibition of L-type calcium channel at 10 uM.
The target of a further data set is T2, Cytochrome P450 1A2 (Homo sapiens, UniProt P05177).
T2 sequence (P05177 whole entry): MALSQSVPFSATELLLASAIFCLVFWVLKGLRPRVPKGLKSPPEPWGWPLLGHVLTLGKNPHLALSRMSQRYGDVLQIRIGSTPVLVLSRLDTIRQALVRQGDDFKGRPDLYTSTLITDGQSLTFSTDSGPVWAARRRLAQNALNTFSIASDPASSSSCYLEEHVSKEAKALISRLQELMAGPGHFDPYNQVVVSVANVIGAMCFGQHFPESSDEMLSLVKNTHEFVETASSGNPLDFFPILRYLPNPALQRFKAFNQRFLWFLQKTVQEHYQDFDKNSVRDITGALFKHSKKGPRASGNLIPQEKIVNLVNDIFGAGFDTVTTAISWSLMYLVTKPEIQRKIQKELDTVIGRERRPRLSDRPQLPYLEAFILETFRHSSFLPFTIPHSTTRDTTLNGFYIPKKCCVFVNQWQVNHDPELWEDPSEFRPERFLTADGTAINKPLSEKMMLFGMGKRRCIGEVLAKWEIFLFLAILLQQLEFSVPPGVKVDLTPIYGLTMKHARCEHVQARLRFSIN

The target in data set [8] is Melatonin receptor type 1A (Homo sapiens) (UniProt P48039). In words: Inhibition of human MT1 at 10 uM.
The target of data set [9] is T3, Potassium voltage-gated channel subfamily KQT member 4 (Homo sapiens, UniProt P56696).
T3 sequence (P56696 whole entry): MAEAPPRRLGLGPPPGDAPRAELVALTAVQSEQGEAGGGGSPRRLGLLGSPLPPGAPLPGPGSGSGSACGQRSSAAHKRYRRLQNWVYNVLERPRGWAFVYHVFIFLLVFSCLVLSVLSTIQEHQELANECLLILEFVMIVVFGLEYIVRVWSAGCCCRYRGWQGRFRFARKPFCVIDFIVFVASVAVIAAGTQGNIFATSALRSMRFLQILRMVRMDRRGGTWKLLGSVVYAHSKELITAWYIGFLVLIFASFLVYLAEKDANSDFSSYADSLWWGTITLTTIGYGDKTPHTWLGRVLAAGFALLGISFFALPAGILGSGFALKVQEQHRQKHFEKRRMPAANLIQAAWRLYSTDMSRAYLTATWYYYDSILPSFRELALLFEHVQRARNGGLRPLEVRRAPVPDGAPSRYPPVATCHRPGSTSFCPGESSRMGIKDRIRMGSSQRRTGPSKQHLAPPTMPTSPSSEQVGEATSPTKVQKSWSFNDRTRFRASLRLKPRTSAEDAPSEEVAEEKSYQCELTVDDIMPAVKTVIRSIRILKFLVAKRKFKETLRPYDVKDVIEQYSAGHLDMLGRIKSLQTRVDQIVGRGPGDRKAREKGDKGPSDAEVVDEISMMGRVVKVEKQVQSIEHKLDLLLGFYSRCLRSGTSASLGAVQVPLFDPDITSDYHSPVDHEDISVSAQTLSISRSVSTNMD
In words: Antagonist activity at KCNQ4 expressed in CHO cells incubated for 3 mins by automated patch clamp assay. Type of data set: functional, cell-based. The method, boiled down: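 Population patch clamp on CHO cells stably expressing KCNQ4, freshly dislodged at 7,000 cells/well in extracellular solution (mM: 137 NaCl, 4 KCl, 1 MgCl2, 1.8 CaCl2, 10 HEPES, 10 glucose, pH 7.4). Cells were perforated with 50 μg/ml amphotericin B, held at -70 mV, and stepped to +40 mV. Current was measured at +40 mV before and after 3 min compound exposure and expressed as percent change in the same well.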

Another data set deals with Plasma. In words: Fraction unbound in rat plasma. It counts as ADME, cell-free.
Data set [10] in a line: Plasma concentration in Sprague-Dawley rat at 10 mg/kg, ip after 1 hr by LC.MS analysis. It counts as ADME, organism-based. Further details: dose 10 mg/kg, route intraperitoneal. The method, boiled down:
(§1)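 Male Sprague-Dawley rats (250 g) dosed 10 mg/kg i.p., formulated 3 mg/mL in 10% Tween 80/sterile water. Blood (cardiac puncture) and brain taken at 1 h. Brain washed in cold PBS, frozen, homogenized 1:3 (w/w) in 70:30 isopropanol:water. Plasma and homogenate precipitated with acetonitrile containing carbamazepine internal standard, diluted 1:1 with water, quantified by ESI LC/MS/MS using MRM in positive mode.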

A short description of data set [11]: Drug uptake in Sprague-Dawley rat brain at 10 mg/kg, ip after 1 hr by LC/MS analysis. It counts as ADME, organism-based. The arrangement: dose 10 mg/kg, route intraperitoneal. The following applies: read-out: Drug uptake. In outline:
as §1

A short description of data set [12]: Inhibition of KATP.

Potassium voltage-gated channel subfamily KQT member 2, sequence (O43526 whole entry): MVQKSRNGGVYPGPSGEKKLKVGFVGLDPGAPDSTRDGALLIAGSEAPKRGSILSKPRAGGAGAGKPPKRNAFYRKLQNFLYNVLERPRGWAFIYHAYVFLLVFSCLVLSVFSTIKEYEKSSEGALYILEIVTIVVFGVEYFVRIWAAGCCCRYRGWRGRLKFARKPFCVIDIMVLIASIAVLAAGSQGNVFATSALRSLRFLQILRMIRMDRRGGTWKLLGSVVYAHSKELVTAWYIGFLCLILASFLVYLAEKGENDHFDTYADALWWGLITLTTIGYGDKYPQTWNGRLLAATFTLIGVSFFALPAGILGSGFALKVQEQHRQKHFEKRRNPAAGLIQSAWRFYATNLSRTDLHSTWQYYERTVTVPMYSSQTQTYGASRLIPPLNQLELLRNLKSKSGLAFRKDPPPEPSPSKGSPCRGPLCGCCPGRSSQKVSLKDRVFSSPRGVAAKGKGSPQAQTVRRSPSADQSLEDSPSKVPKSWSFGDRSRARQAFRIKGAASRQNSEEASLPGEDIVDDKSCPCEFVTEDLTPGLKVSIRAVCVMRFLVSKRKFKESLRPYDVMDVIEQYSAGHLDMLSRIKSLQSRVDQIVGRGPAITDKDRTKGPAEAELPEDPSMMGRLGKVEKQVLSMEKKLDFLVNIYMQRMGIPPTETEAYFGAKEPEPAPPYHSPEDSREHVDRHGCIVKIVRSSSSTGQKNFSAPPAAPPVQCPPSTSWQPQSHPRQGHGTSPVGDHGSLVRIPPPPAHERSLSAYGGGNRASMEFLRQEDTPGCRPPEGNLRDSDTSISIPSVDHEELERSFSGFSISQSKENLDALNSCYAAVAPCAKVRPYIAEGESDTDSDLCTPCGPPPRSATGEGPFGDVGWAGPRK
Voltage-gated potassium channel, KQT; KCNQ2(Kv7.2)/KCNQ3(Kv7.3), sequence (O43526 whole entry): as above
Voltage-gated potassium channel, KQT; KCNQ2(Kv7.2)/KCNQ3(Kv7.3), sequence (O43525 whole entry): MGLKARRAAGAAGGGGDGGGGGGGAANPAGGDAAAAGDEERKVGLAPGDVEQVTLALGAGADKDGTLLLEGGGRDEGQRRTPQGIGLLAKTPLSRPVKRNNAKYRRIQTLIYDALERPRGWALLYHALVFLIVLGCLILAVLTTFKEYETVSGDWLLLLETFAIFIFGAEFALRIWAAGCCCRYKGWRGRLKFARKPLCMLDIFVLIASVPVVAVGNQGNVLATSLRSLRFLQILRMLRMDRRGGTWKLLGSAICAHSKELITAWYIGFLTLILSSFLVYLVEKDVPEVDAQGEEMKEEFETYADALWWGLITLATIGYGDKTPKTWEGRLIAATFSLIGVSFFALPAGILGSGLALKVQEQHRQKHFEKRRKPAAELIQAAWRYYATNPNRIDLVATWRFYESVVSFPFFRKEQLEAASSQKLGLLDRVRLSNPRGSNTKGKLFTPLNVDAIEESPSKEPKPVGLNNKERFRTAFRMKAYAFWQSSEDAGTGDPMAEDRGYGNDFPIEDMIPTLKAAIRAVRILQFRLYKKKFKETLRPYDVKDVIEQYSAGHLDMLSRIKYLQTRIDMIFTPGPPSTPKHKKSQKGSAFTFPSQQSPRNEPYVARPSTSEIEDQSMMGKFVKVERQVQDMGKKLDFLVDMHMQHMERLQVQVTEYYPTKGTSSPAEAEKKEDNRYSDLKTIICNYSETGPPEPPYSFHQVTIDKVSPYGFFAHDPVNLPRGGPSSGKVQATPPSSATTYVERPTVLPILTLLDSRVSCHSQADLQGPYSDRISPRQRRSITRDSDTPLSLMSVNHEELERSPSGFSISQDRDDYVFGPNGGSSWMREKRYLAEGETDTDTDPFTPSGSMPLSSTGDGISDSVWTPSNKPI
Cytochrome P450 2D6, sequence (P10635 whole entry): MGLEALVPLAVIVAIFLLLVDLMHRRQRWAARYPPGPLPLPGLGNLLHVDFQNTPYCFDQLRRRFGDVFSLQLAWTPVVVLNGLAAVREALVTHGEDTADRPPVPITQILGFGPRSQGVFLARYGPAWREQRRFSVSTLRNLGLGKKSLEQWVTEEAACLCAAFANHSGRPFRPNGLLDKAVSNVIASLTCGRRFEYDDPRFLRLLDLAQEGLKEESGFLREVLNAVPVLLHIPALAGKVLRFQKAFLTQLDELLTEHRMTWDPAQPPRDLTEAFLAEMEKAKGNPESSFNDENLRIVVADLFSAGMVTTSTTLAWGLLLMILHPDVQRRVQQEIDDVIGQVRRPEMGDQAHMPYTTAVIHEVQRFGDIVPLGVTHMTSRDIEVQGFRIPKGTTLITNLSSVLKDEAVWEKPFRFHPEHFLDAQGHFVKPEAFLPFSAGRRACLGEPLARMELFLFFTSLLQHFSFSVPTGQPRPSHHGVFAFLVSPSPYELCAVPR
Melatonin receptor type 1A (Homo sapiens), sequence (P48039 whole entry): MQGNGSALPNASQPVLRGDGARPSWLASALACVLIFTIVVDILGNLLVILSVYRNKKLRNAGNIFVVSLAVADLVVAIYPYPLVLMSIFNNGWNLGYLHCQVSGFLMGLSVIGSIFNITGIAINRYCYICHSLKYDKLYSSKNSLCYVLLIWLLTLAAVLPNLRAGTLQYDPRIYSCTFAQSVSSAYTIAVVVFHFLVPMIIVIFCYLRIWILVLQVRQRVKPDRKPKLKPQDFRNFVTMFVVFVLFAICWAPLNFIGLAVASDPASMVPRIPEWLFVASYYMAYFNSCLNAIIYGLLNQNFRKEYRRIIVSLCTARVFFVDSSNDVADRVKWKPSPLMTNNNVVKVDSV
Voltage-gated inwardly rectifying potassium channel KCNH2, sequence (Q12809 whole entry): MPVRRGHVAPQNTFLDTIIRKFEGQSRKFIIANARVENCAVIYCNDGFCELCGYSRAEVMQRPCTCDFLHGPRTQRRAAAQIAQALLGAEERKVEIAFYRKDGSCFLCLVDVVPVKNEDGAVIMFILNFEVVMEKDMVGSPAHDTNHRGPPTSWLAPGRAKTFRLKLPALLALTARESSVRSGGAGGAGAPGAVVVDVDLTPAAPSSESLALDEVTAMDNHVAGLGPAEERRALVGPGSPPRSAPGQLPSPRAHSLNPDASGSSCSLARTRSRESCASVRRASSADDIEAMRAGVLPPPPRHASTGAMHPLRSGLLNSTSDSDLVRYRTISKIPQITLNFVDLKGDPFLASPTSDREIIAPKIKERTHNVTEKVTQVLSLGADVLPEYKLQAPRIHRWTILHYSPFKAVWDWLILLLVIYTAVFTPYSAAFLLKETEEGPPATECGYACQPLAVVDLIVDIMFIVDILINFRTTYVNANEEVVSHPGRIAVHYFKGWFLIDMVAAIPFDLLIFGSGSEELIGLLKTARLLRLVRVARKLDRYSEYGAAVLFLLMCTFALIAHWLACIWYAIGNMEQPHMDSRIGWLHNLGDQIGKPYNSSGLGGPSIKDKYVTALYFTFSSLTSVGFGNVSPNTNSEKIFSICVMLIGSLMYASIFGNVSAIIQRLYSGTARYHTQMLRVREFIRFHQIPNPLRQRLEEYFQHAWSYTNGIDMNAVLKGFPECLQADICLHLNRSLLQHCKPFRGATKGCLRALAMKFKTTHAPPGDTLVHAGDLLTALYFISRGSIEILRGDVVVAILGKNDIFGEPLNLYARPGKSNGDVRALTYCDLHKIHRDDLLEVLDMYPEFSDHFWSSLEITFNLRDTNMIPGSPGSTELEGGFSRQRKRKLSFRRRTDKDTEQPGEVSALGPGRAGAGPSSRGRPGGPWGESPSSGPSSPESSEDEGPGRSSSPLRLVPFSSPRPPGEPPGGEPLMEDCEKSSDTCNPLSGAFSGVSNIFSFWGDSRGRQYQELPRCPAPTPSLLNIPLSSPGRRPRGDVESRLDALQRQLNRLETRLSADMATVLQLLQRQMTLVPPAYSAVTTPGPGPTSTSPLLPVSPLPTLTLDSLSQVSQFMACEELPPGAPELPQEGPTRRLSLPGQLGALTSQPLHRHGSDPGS
Cytochrome P450 2C9, sequence (P11712 whole entry): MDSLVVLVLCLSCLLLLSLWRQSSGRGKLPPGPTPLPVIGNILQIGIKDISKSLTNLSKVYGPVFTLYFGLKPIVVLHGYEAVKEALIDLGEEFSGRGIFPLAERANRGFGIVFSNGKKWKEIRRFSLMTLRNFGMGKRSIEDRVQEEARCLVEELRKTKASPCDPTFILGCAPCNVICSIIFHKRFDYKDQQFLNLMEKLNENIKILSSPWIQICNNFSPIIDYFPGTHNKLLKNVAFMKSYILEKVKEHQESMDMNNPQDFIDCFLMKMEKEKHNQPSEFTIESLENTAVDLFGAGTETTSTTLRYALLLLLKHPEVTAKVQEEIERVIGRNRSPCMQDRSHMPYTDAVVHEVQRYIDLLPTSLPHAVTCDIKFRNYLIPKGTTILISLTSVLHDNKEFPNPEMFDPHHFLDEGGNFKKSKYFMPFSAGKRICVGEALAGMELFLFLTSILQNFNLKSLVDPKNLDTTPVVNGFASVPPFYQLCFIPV

In the case of `CC[C@H](C(=O)Nc1ccccc1N1CCCC1)c1ccccc1`, the pIC50 is 5.09 in [1]; 4.72 at Cytochrome P450 2C9; 5.53 in data set [3]; 4.70 against Cytochrome P450 2D6; 6.92 in data set [4]; 7.15 in data set [6]. The values for the pIC50 (against Cytochrome P450 1A2; in data set [9]) were 5.21 and 6.70, respectively. The “inhibition (INH)” value in [2] was “Not Active”. For the same molecule, the figures for the Fu with Brain and with Plasma were 0.3% and 0.6%, respectively. Moreover, the inhibition entry in data set [5], in [7] and in data set [12] was “inactive” each time. In data set [8], the inhibition stood at 61%. For the same molecule, the concentration at 1 h in data set [10] is 116 ng/mL; in data set [11] it was 208 ng/g.
